System: Fibroblast
Assay: Multiplex assay against human fibroblast
Format: toxicity, cell-based
Summary of the method: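 Cells were classed with CellPathfinder machine-learning gating, first as Hoechst high-intensity objects or normal cells, then (normal cells) as healthy, pyknosed or fragmented nuclei, and finally (pyknosed cells) as mitotic or apoptotic. Staining of live cells at seeding used Hoechst33342, BioTracker Green Microtubule Cytoskeleton Dye, MitoTracker Red and Annexin V Alexa Fluor 680, with imaging on a CQ1 microscope at 37°C and 5% CO2 after compound addition. Tubulin, mitochondrial-mass and membrane-permeability phenotypes are per cents of healthy-nucleus cells.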

[1] = 12 h, 1 µM, compound concentration 1 uM, replicate 1
[2] = 12 h, 1 µM, compound concentration 1 uM, replicate 2
[3] = 12 h, 10 µM, compound concentration 10 uM, replicate 1
[4] = 12 h, 10 µM, compound concentration 10 uM, replicate 2
[5] = 24 h, 1 µM, compound concentration 1 uM, replicate 1
[6] = 24 h, 1 µM, compound concentration 1 uM, replicate 2
[7] = 24 h, 10 µM, compound concentration 10 uM, replicate 1
[8] = 24 h, 10 µM, compound concentration 10 uM, replicate 2
[9] = 48 h, 1 µM, compound concentration 1 uM, replicate 1
[10] = 48 h, 1 µM, compound concentration 1 uM, replicate 2
[11] = 48 h, 10 µM, compound concentration 10 uM, replicate 1
[12] = 48 h, 10 µM, compound concentration 10 uM, replicate 2

CN1CCC(=C2c3ccccc3CC(=O)c3sccc32)CC1.O=C(O)/C=C/C(=O)O [KETOTIFEN FUMARATE]
Population Apoptotic (%) [1]: 61%
Population Fragmented Nuclei (%) [1]: 26%
Population Healthy Nuclei (%) [1]: 41%
Population Hoechst High Intensity Objects (%) [1]: 12%
Population Membrane Permeable-Phenotype (%) [1]: 24%
Population Mitochondria Different-Phenotype (%) [1]: 3%
Population Mitotic Cells (%) [1]: 38%
Population Normal (%) [1]: 87%
Population Pyknosed Nuclei (%) [1]: 32%
Population Tubulin-Different-Phenotype (%) [1]: 37%
Total Cell Count [1]: 149
Population Apoptotic (%) [2]: 75%
Population Fragmented Nuclei (%) [2]: 6%
Population Healthy Nuclei (%) [2]: 87%
Population Hoechst High Intensity Objects (%) [2]: 5%
Population Membrane Permeable-Phenotype (%) [2]: 10%
Population Mitochondria Different-Phenotype (%) [2]: 12%
Population Mitotic Cells (%) [2]: 25%
Population Normal (%) [2]: 94%
Population Pyknosed Nuclei (%) [2]: 6%
Population Tubulin-Different-Phenotype (%) [2]: 9%
Total Cell Count [2]: 56
Population Apoptotic (%) [3]: 73%
Population Fragmented Nuclei (%) [3]: 21%
Population Healthy Nuclei (%) [3]: 51%
Population Hoechst High Intensity Objects (%) [3]: 16%
Population Membrane Permeable-Phenotype (%) [3]: 6%
Population Mitochondria Different-Phenotype (%) [3]: 23%
Population Mitotic Cells (%) [3]: 26%
Population Normal (%) [3]: 83%
Population Pyknosed Nuclei (%) [3]: 26%
Population Tubulin-Different-Phenotype (%) [3]: 84%
Total Cell Count [3]: 168
Population Apoptotic (%) [4]: 33%
Population Fragmented Nuclei (%) [4]: 2%
Population Healthy Nuclei (%) [4]: 75%
Population Hoechst High Intensity Objects (%) [4]: 1%
Population Membrane Permeable-Phenotype (%) [4]: 15%
Population Mitochondria Different-Phenotype (%) [4]: 90%
Population Mitotic Cells (%) [4]: 66%
Population Normal (%) [4]: 98%
Population Pyknosed Nuclei (%) [4]: 22%
Population Tubulin-Different-Phenotype (%) [4]: 95%
Total Cell Count [4]: 67
Population Apoptotic (%) [5]: 63%
Population Fragmented Nuclei (%) [5]: 25%
Population Healthy Nuclei (%) [5]: 45%
Population Hoechst High Intensity Objects (%) [5]: 12%
Population Membrane Permeable-Phenotype (%) [5]: 16%
Population Mitochondria Different-Phenotype (%) [5]: 6%
Population Mitotic Cells (%) [5]: 36%
Population Normal (%) [5]: 88%
Population Pyknosed Nuclei (%) [5]: 28%
Population Tubulin-Different-Phenotype (%) [5]: 38%
Total Cell Count [5]: 150
Population Apoptotic (%) [6]: 100%
Population Fragmented Nuclei (%) [6]: 8%
Population Healthy Nuclei (%) [6]: 86%
Population Hoechst High Intensity Objects (%) [6]: 7%
Population Membrane Permeable-Phenotype (%) [6]: 9%
Population Mitochondria Different-Phenotype (%) [6]: 10%
Population Mitotic Cells (%) [6]: 0%
Population Normal (%) [6]: 92%
Population Pyknosed Nuclei (%) [6]: 5%
Population Tubulin-Different-Phenotype (%) [6]: 4%
Total Cell Count [6]: 64
Population Apoptotic (%) [7]: 75%
Population Fragmented Nuclei (%) [7]: 33%
Population Healthy Nuclei (%) [7]: 51%
Population Hoechst High Intensity Objects (%) [7]: 16%
Population Membrane Permeable-Phenotype (%) [7]: 17%
Population Mitochondria Different-Phenotype (%) [7]: 28%
Population Mitotic Cells (%) [7]: 25%
Population Normal (%) [7]: 83%
Population Pyknosed Nuclei (%) [7]: 15%
Population Tubulin-Different-Phenotype (%) [7]: 83%
Total Cell Count [7]: 189
Population Apoptotic (%) [8]: 59%
Population Fragmented Nuclei (%) [8]: 6%
Population Healthy Nuclei (%) [8]: 66%
Population Hoechst High Intensity Objects (%) [8]: 2%
Population Membrane Permeable-Phenotype (%) [8]: 22%
Population Mitochondria Different-Phenotype (%) [8]: 98%
Population Mitotic Cells (%) [8]: 40%
Population Normal (%) [8]: 97%
Population Pyknosed Nuclei (%) [8]: 27%
Population Tubulin-Different-Phenotype (%) [8]: 88%
Total Cell Count [8]: 80
Population Apoptotic (%) [9]: 61%
Population Fragmented Nuclei (%) [9]: 34%
Population Healthy Nuclei (%) [9]: 52%
Population Hoechst High Intensity Objects (%) [9]: 16%
Population Membrane Permeable-Phenotype (%) [9]: 20%
Population Mitochondria Different-Phenotype (%) [9]: 2%
Population Mitotic Cells (%) [9]: 38%
Population Normal (%) [9]: 83%
Population Pyknosed Nuclei (%) [9]: 12%
Population Tubulin-Different-Phenotype (%) [9]: 34%
Total Cell Count [9]: 170
Population Apoptotic (%) [10]: 40%
Population Fragmented Nuclei (%) [10]: 28%
Population Healthy Nuclei (%) [10]: 64%
Population Hoechst High Intensity Objects (%) [10]: 10%
Population Membrane Permeable-Phenotype (%) [10]: 18%
Population Mitochondria Different-Phenotype (%) [10]: 0%
Population Mitotic Cells (%) [10]: 60%
Population Normal (%) [10]: 89%
Population Pyknosed Nuclei (%) [10]: 6%
Population Tubulin-Different-Phenotype (%) [10]: 32%
Total Cell Count [10]: 86
Population Apoptotic (%) [11]: 87%
Population Fragmented Nuclei (%) [11]: 41%
Population Healthy Nuclei (%) [11]: 53%
Population Hoechst High Intensity Objects (%) [11]: 31%
Population Membrane Permeable-Phenotype (%) [11]: 16%
Population Mitochondria Different-Phenotype (%) [11]: 9%
Population Mitotic Cells (%) [11]: 12%
Population Normal (%) [11]: 68%
Population Pyknosed Nuclei (%) [11]: 4%
Population Tubulin-Different-Phenotype (%) [11]: 68%
Total Cell Count [11]: 260
Population Apoptotic (%) [12]: 0%
Population Fragmented Nuclei (%) [12]: 34%
Population Healthy Nuclei (%) [12]: 64%
Population Hoechst High Intensity Objects (%) [12]: 23%
Population Membrane Permeable-Phenotype (%) [12]: 13%
Population Mitochondria Different-Phenotype (%) [12]: 5%
Population Mitotic Cells (%) [12]: 100%
Population Normal (%) [12]: 76%
Population Pyknosed Nuclei (%) [12]: 1%
Population Tubulin-Different-Phenotype (%) [12]: 86%
Total Cell Count [12]: 176
